Experimental data reported in ChEMBL document CHEMBL2396559, “Synthesis and preliminary biological evaluation of a compound library of triazolylcyclitols” (2013).
The source made the active and inactive calls. No cut-off for these calls is given here.

Tests used:
Splenic lymphocyte = test: Immunosuppressive activity against C57Bl/6 mouse splenic lymphocytes assessed as cell viability at 200 nM after 72 hrs by MTT assay; format: functional
Outline: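 Spleens from male 18-week-old C57Bl/6 mice were teased through a strainer, washed in RPMI and resuspended in RPMI with 10% FBS. Cells were counted by trypan blue and cultured in triplicate at 37 °C for 72 h with vehicle (medium, 0.1% DMSO), 10% DMSO or compound at 200 nM. MTT was added for 2 h, formazan dissolved in DMSO and read at 570 nm. Viability taken as % of vehicle after blank subtraction. Three animals.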

Candida albicans = test: Antifungal activity against Candida albicans ATCC 90022 assessed as growth inhibition at 10 mg/mL by bioautographic agar overlay method; format: functional, organism-based
Outline: (§1)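 Samples at 10 mg/mL spotted on silica gel TLC plates, overlaid with a thin Sabouraud agar film inoculated 50:1 with fresh-culture suspension at 10^6 cells or spores/mL. Incubation time and conditions were set per fungus. Growth-free zones around spots scored qualitatively. Same plate carried DMSO 1% negative control plus amphotericin B and ketoconazol controls.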

Candida parapsilosis = test: Antifungal activity against Candida parapsilosis ATCC 22919 assessed as growth inhibition at 10 mg/mL by bioautographic agar overlay method; format: functional, organism-based; outline: as §1
Nannizzia gypsea = test: Antifungal activity against Microsporum gypseum ATCC 24102 assessed as growth inhibition at 10 mg/mL by bioautographic agar overlay method; format: functional, organism-based; outline: as §1
Nakaseomyces glabratus = test: Antifungal activity against Candida glabrata ATCC 15126 assessed as growth inhibition at 10 mg/mL by bioautographic agar overlay method; format: functional, organism-based; outline: as §1
Trichophyton rubrum = test: Antifungal activity against Trichophyton rubrum ATCC 28188 assessed as growth inhibition at 10 mg/mL by bioautographic agar overlay method; format: functional, organism-based; outline: as §1
[1] = Immunosuppressive activity against C57Bl/6 mouse splenic lymphocytes assessed as concanavalin A-induced cell proliferation at > 0.002 nM incubated for 1 hr prior to concanavalin A challenge measured after 48 hrs by resazurin reduction assay relative to control; format: functional, Splenic lymphocyte; set-up: scale not given: the % may be the effect or the level left
Outline: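 Splenocytes from male C57Bl/6 mice were plated at 1×10^6 cells/mL, 37 °C, 5% CO2. Compounds at 0.002–200 nM were added for 1 h, then cells were incubated with or without concanavalin A (0.5 µg/mL) for 48 h. Resazurin 0.01% was added for 24 h, then OD read at 570 and 600 nm and proliferation taken as the difference. Compared with ConA plus vehicle. Three animals in triplicate.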

Cryptococcus neoformans = test: Antifungal activity against Cryptococcus neoformans ATCC 14116 assessed as growth inhibition at 10 mg/mL by bioautographic agar overlay method; format: functional, organism-based; outline: as §1
[2] = tested on: Trichophyton mentagrophytes; test: Antifungal activity against Trichophyton mentagrophytes ATCC 9533 assessed as growth inhibition at 10 mg/mL by bioautographic agar overlay method; format: functional, organism-based; outline: as §1

Compound	Activity (Splenic lymphocyte)	growth inhibition (GI) (Candida albicans)	growth inhibition (GI) (Candida parapsilosis)	growth inhibition (GI) (Nannizzia gypsea)	growth inhibition (GI) (Nakaseomyces glabratus)	growth inhibition (GI) (Trichophyton rubrum)	Activity [1]	growth inhibition (GI) (Cryptococcus neoformans)	growth inhibition (GI) [2]
C#Cc1cccc(-c2cn([C@H]3C=C(Br)[C@@H](O)[C@@H](O)[C@@H]3O)nn2)c1	inactive	inactive	inactive	inactive	inactive	inactive	<=30%	inactive	inactive
O[C@H]1[C@H](O)[C@H](n2cc(-c3ccc(-c4cn([C@H]5C=C(Br)[C@@H](O)[C@@H](O)[C@@H]5O)nn4)cc3)nn2)C=C(Br)[C@H]1O (mixture of isomers)	inactive	inactive	inactive	inactive	inactive	inactive	<=30%	inactive	inactive
C#Cc1ccc(-c2cn([C@@H]3C=C(Br)[C@@H](O)[C@@H](O)[C@@H]3O)nn2)cc1	inactive	inactive	Active	inactive	inactive	inactive	<=30%	inactive	inactive
O[C@H]1[C@H](O)[C@@H](n2cc(-c3cccc(-c4cn([C@H]5C=C(Br)[C@@H](O)[C@@H](O)[C@@H]5O)nn4)c3)nn2)C=C(Br)[C@H]1O	inactive	inactive	inactive	inactive	inactive	inactive	<=30%	inactive	inactive
C#Cc1cccc(-c2cn([C@@H]3C=C(Br)[C@@H](O)[C@@H](O)[C@@H]3O)nn2)c1	inactive	inactive	Active	inactive	inactive	inactive	<=30%	inactive	inactive
O[C@H]1[C@H](O)[C@H](n2cc(-c3cccc(-c4cn([C@H]5C=C(Br)[C@@H](O)[C@@H](O)[C@@H]5O)nn4)c3)nn2)C=C(Br)[C@H]1O (mixture of isomers)	inactive	inactive	inactive	inactive	Active	inactive	<=30%	inactive	Active
O[C@H]1[C@H](O)[C@@H](n2cc(-c3ccc(-c4cn([C@H]5C=C(Br)[C@@H](O)[C@@H](O)[C@@H]5O)nn4)cc3)nn2)C=C(Br)[C@H]1O	inactive	inactive	inactive	Active	inactive	Active	<=30%	inactive	inactive
C#Cc1ccc(-c2cn([C@H]3C=C(Br)[C@@H](O)[C@@H](O)[C@@H]3O)nn2)cc1	inactive	inactive	inactive	inactive	inactive	inactive	<=30%	inactive	inactive
O[C@H]1[C@H](O)[C@H](n2cc(-c3ccc(-c4cn([C@@H]5C=C(Br)[C@@H](O)[C@@H](O)[C@@H]5O)nn4)cc3)nn2)C=C(Br)[C@H]1O	inactive	inactive	Active	inactive	inactive	inactive	<=30%	inactive	inactive
O[C@H]1[C@H](O)[C@H](n2cc(-c3cccc(-c4cn([C@@H]5C=C(Br)[C@@H](O)[C@@H](O)[C@@H]5O)nn4)c3)nn2)C=C(Br)[C@H]1O	inactive	inactive	inactive	inactive	inactive	inactive	<=30%	inactive	inactive
